Assay results from different studies.
Compare with care: the assays were run in different laboratories.
Action: inhibitor
ACHE: Acetylcholinesterase (ACHE, Homo sapiens, UniProt P22303)
DPP4: Dipeptidyl peptidase 4 (DPP4, Homo sapiens, UniProt P27487)
APOBEC3G: DNA dC->dU-editing enzyme APOBEC-3G (APOBEC3G, Homo sapiens, UniProt Q9HC16)
CDK9 with cyclin T1: Cyclin-dependent kinase 9, with cyclin T1 (CDK9, Homo sapiens, UniProt P50750)

| SMILES | target | test | test system | conditions | IC50 |
| --- | --- | --- | --- | --- | --- |
| C=CCn1c2cc(OC(=O)CCCCN3CCN(Cc4cccc(C)c4)CC3)ccc2c2ccnc(C)c21 | ACHE | enzyme activity, Ellman |  |  | 0.0358 µM |
| CC(C)[C@H](N)C(=O)N1CCC[C@H]1C(=O)N[C@H](C(=O)N1CCC[C@H]1C(=O)N[C@H](C(=O)O)C(C)C)C(C)C | DPP4 | enzyme activity, absorbance |  | pH 8 | 59.1 µM |
| CSCC[C@H](NC(=O)[C@H](Cc1c[nH]cn1)NC(=O)[C@H](Cc1c[nH]cn1)NC(=O)[C@@H](N)CCCCN)C(=O)N[C@@H](Cc1ccc(O)cc1)C(=O)N[C@H](C(=O)N[C@@H](CO)C(=O)NCC(=O)N[C@@H](CCCCN)C(=O)N[C@@H](C)C(=O)N[C@@H](CCCNC(=N)N)C(=O)NCC(=O)N[C@@H](Cc1c[nH]c2ccccc12)C(=O)N[C@@H](Cc1ccccc1)C(=O)O)C(C)C | APOBEC3G | enzyme activity |  | pH 7.4 | 80 µM |
| CC[C@H]1NC(=O)[C@@H]2CSC(=N2)[C@@H](Cc2ccccc2)N(C)C(=O)[C@@H]2CCCN2C(=O)[C@H](C(C)C)N(C)C(=O)[C@H](Cc2ccccc2)OC(=O)[C@H](C)[C@@H](C)NC(=O)[C@@H]([C@@H](C)O)NC(=O)[C@@H](CC(C)C)N(C)C(=O)[C@@H]2CSC1=N2 | DPP4 | enzyme activity |  |  | 347 µM |
| C[C@H]1CN(c2n[nH]c3nc(N[C@H]4CC[C@H](NS(=O)(=O)CCC(F)(F)F)CC4)ncc23)CCO1 | Cyclin-dependent kinase 9 (CDK9, Homo sapiens, UniProt P50750) | cell-free assay, chemoproteomics |  | lysate | > 20 µM |
| CC[C@H](C)[C@H](N)C(=O)N1CCC[C@H]1C(=O)N[C@H](C(=O)N1CCC[C@H]1C(=O)N[C@H](C(=O)O)[C@@H](C)CC)C(C)C | DPP4 | enzyme activity, absorbance |  | pH 8 | 57 µM |
| CC[C@H](C)[C@H](N)C(=O)N[C@@H](Cc1c[nH]cn1)C(=O)N[C@@H](CC(C)C)C(=O)N[C@@H](Cc1ccc(O)cc1)C(=O)N[C@@H](Cc1ccc(O)cc1)C(=O)N[C@@H](Cc1ccccc1)C(=O)N[C@@H](CC(=O)O)C(=O)O | APOBEC3G | enzyme activity |  | pH 7.4 | 110 µM |
| Cc1cc(C)nc(Nc2ncc(C(=O)NCCc3c(C)[nH]c4ccccc34)cn2)c1 | Cytochrome P450 2C8 (CYP2C8, Homo sapiens, UniProt P10632) | enzyme activity | human, liver microsomes |  | 4 µM |
| COc1c(-c2ccc3c(c2)OCO3)oc2c(ccc3occc32)c1=O | CDK9 with cyclin T1 | enzyme activity, ADP detection |  |  | 38.4 µM |
| CC(C)C[C@@H]1C(=O)N[C@H]([C@@H](C)O)C(=O)N[C@H](C)[C@@H](C)C(=O)O[C@@H](Cc2ccccc2)C(=O)N(C)[C@@H](C(C)C)C(=O)N2CCC[C@H]2C(=O)N(C)[C@H](Cc2ccccc2)C2=N[C@@H](CS2)C(=O)N[C@H](C)C2=N[C@@H](CS2)C(=O)N1C | DPP4 | enzyme activity |  |  | 164 µM |
| CC[C@H](C)[C@H](NC(=O)[C@@H]1CCCN1C(=O)[C@@H](NC(=O)[C@@H]1CCCN1C(=O)[C@@H](N)C(C)C)C(C)C)C(=O)O | DPP4 | enzyme activity, absorbance |  | pH 8 | 103 µM |
| COc1c(-c2ccccc2)oc2c(ccc3occc32)c1=O | CDK9 with cyclin T1 | enzyme activity, ADP detection |  |  | > 100 µM |
| CC(C)[C@H](N)C(=O)N1CCC[C@H]1C(=O)N[C@H](C(=O)N1CCC[C@H]1C(=O)N[C@@H](CCC(N)=O)C(=O)O)C(C)C | DPP4 | enzyme activity, absorbance |  | pH 8 | 112 µM |
| C=CCn1c2cc(OC(=O)CCCCN3CCN(Cc4ccccc4F)CC3)ccc2c2ccnc(C)c21 | ACHE | enzyme activity, Ellman |  |  | 0.15 µM |
